Shown are actives, neighbours in structure and some others; about 4.4% of the full set was active somewhere.
SENP1 inh = SENP1 (human) catalytic domain inhibition; Q9P0U3; recombinant SENP1 catalytic domain, CyPet-SUMO1-YPet FRET cleavage; inhibition, % at 10 µM; actives 0.21% (n = 360,000);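 active = inhibition at least 30% at 10 µM, raw YFP signal under a set limit, fluorescence ratio 0.5 to 1.5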
Target sequence (Q9P0U3 419-644 limits assumed): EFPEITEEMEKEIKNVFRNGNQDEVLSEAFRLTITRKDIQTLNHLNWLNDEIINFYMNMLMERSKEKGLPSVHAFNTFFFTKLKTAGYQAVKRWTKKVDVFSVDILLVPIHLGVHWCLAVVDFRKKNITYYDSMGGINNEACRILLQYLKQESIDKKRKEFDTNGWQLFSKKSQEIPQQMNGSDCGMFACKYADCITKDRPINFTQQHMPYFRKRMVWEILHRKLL
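system = hSENP1 catalytic domain, recombinant | reagent = SFCypet-SUMO1-SFYpet substrate at 25 nM | doses = one dose per compound, 10 µM, 0.5% DMSO | incubation = enzyme reaction for 50 min at room temperature, dark | measured by = FRET, CFP and YFP emission | controls = no-enzyme low, enzyme-DMSO high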
MPTP block = blocks calcium-induced mitochondrial swelling. isolated mouse mitochondria, Ca2+ swelling absorbance, 30 min. inhibition, % at 10 µM. actives 1.4% (n = 360,000). AID 602449;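 active = inhibition of 50% or more, scaled per plate between neutral and stimulator controls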
GRIN3A LBD mod = modulators (binders) of human NR3A ligand-binding domain; Tm shift relative to glycine control, % at 25 µM; NR3A LBD differential scanning fluorimetry, Tm shift; 0% = protein alone, 100% = glycine-bound protein; actives 2.5% (n = 340,000);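 active = melting temperature shift of at least 10% of the positive control shift, at one fixed dose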
EBI2 antag = antagonists of human EBI2 receptor | actives 0.81% (n = 360,000) | AID 651636 | inhibition, % at 5 µM | EBI2 beta-arrestin recruitment, luminescence, 7a,25-OHC stimulated; in the data active = inhibition above about 38%;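 also: enzyme fragment complementation signal reports receptor beta-arrestin coupling in cells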
Target sequence (P32249 whole entry, looked up, the tested form may be a part): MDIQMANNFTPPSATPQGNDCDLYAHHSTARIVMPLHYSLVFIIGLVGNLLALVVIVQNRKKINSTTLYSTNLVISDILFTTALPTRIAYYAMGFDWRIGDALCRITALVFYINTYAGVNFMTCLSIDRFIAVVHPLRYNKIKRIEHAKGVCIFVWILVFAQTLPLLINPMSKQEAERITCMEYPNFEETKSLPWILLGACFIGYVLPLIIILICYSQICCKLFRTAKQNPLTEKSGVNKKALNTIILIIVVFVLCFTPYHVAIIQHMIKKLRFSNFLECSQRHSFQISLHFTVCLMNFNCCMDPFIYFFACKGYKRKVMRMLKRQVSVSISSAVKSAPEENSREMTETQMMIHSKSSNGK
EBI2 antag conf = EBI2 (human) antagonism, single concentration confirmation | actives 29% (n = 2,400) | shares compounds with EBI2 antag | EBI2 beta-arrestin luminescence, 7a,25-OHC antagonism | inhibition, % at 5 µM;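 active = inhibition of at least 50%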
EBI2 agonist = activates EBI2, counter-screen for EBI2 antagonists; shares compounds with EBI2 antag; EBI2-expressing cells, agonist mode, luminescence, 60 min; 0% vehicle, 100% 7α,25-dihydroxycholesterol control; activation, % at 5 µM; 2,400 tested, under 10 active; AID 652000;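 active = activation of at least 50%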
bGal counter = counter-screen for EBI2 antagonists: E. coli beta-galactosidase inhibition; AID 652176; actives 1% (n = 2,400); inhibition, % at 5 µM; purified beta-galactosidase, luminescent Galacton Star, 15 min; shares compounds with EBI2 antag;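 active = replicate-average signal at least 3 plate SD below neutral wells, shown as high inhibition, flagging enzyme-inhibiting false positives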;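 also: higher means stronger loss of beta-gal luminescence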
Each line names hits and unclear results; the compound was inactive in the other large screens (follow-up assays come after a bar, where shown).

CC(=O)Nc1nc(-c2ccc(Br)s2)cs1	none
CCOc1ccc(C(=O)N2CCCN(C(=O)c3ccc(OCC)cc3)CC2)cc1	EBI2 antag 45 | EBI2 antag conf inactive | EBI2 agonist inactive | bGal counter inactive
O=C(c1cc2ccccc2o1)N1CCN(S(=O)(=O)c2ccc(F)c(F)c2F)CC1	EBI2 antag 89 | EBI2 antag conf 71 | EBI2 agonist inactive | bGal counter inactive
COc1cc(NC(=O)c2ccccc2Cl)ccc1NC(=O)c1cccs1	none
Cc1ccc(N(Cc2cc3cc(C)ccc3[nH]c2=O)C(=O)c2cccs2)cc1	none
CCN1CCN(C(=S)c2ccc(OCC(=O)N3CCOCC3)cc2)CC1	none
CCOC(=O)N1CCN(C(=O)c2cc3ccccc3o2)CC1	EBI2 antag 64 | EBI2 antag conf inactive | EBI2 agonist inactive | bGal counter inactive
C=CCN=c1scc(-c2ccc(F)cc2)n1/N=C/c1ccccn1	none
CC(C)c1ccc(NC(=S)Nc2ccc3cn[nH]c3c2)cc1	EBI2 antag 50 | EBI2 antag conf inactive | EBI2 agonist inactive | bGal counter inactive
CCOC1=C2[C@@H](CN(S(=O)(=O)c3ccc(C)cc3)[C@H]2c2cccc3ccccc23)[C@H]2C(=O)N(C)C(=O)[C@H]2C1	none (no result: GRIN3A LBD mod)
O=C(NCCc1ccccn1)C(F)(F)C(F)(F)C(F)(F)C(F)(F)C(F)(F)C(F)F	none
COc1ccc(/C=N/n2cnn(Cc3ccccc3Cl)c2=S)cc1	EBI2 antag 49 | EBI2 antag conf inactive | EBI2 agonist inactive | bGal counter inactive
CC(C)(C)n1nnnc1C(c1cccs1)N(Cc1ccc(Cl)cc1)CC1CCCO1 (centres undefined)	EBI2 antag 60 | EBI2 antag conf inactive | EBI2 agonist inactive | bGal counter inactive
Cc1ccc(NC(=O)c2ccc(NS(=O)(=O)c3c(C)noc3C)cc2)cc1C	GRIN3A LBD mod 30, EBI2 antag 48 | EBI2 antag conf inactive | EBI2 agonist inactive | bGal counter inactive
CCCc1c(C(=O)N/N=C/c2c[nH]c3ccccc23)nnn1-c1nonc1N	EBI2 antag 43 (no result: GRIN3A LBD mod) | EBI2 antag conf inactive | EBI2 agonist inactive | bGal counter inactive
CCCCNC(=O)c1ccc2c(c1)C(=O)N(Cc1ccncc1)C2=O	none
Cc1ccc(OCC(=O)N2CCN(c3nnc(-c4ccccc4)c4ccccc34)CC2)cc1	EBI2 antag 90 | EBI2 antag conf 86 | EBI2 agonist inactive | bGal counter inactive
O=C(N/N=C/c1ccccn1)c1sc2ccccc2c1Cl	EBI2 antag 42 | EBI2 antag conf inactive | EBI2 agonist inactive | bGal counter inactive
COc1ccc(NCCNc2ccc(OC)cc2)cc1	EBI2 antag 40 | EBI2 antag conf inactive | EBI2 agonist inactive | bGal counter inactive
COc1cc(NC(=O)CSc2nc3[nH]c(=O)cc(O)c3s2)cc(OC)c1OC	none
O=C(N/N=C/c1ccccn1)c1cc(-c2ccc(Cl)cc2)nc2ccccc12	EBI2 antag 72 | EBI2 antag conf 78 | EBI2 agonist inactive | bGal counter inactive
Cc1onc(-c2ccccc2)c1C(=O)NC(=S)NNC(=O)c1ccc(O)cc1O	none
O=C(NCc1ccccc1)c1cc(=O)nc2sc(-c3ccccc3)nn12	EBI2 antag 44 | EBI2 antag conf inactive | EBI2 agonist inactive | bGal counter inactive
CCn1c(=O)c2c(nc3n2CCCN3c2cccc(C)c2)n(C)c1=O	none
Cc1cc(C(=O)N2CCC(Cc3ccccc3)CC2)ccc1[N+](=O)[O-]	EBI2 antag 64 | EBI2 antag conf inactive | EBI2 agonist inactive | bGal counter inactive
CN(C)C(=O)c1cccc(-c2cnc3c(NC=O)cc(-c4ccccc4Cl)cn23)c1	EBI2 antag 62 (no result: GRIN3A LBD mod) | EBI2 antag conf inactive | EBI2 agonist inactive | bGal counter inactive
Cc1cc2c(cc1C)CSC(c1ccc(O)cc1)SC2	none
O=C(CSc1nc(Nc2ccccc2)nc(N2CCOCC2)n1)Nc1ccccc1Cl	none
c1ccc(Oc2ncnc3oc(-c4ccccc4)cc23)cc1	EBI2 antag 50 | EBI2 antag conf inactive | EBI2 agonist inactive | bGal counter inactive
O=C(C1CCN(S(=O)(=O)c2cccc3cccnc23)CC1)N1CCn2c1nc1ccccc12	EBI2 antag 92 | EBI2 antag conf 84 | EBI2 agonist inactive | bGal counter 86
COc1ccc(C(=O)C2CCN(C(=O)c3ccc(OC)cc3)CC2)cc1	EBI2 antag 58 | EBI2 antag conf inactive | EBI2 agonist inactive | bGal counter inactive
Cc1cccc(NC(=S)N(c2ccccc2)C(C)C)c1C	none
COC(=O)c1ccc(N2CCC(c3cc(-c4ccc(OC)cc4)n[nH]3)CC2)c([N+](=O)[O-])c1	EBI2 antag 50 | EBI2 antag conf inactive | EBI2 agonist inactive | bGal counter inactive
OCCCNc1ncnc2c1cnn2-c1ccc(Cl)cc1	none
CCOC(=O)C1=C(O)/C(=C/c2cc(OC)c(OC)c(OC)c2)SC1=Nc1ccc(OC)cc1	EBI2 antag 62 | EBI2 antag conf 55 | EBI2 agonist inactive | bGal counter inactive
O=C(NCCN1CCN(C(=O)c2ccc(Br)cc2)CC1)c1ccc(Br)cc1	EBI2 antag 44 | EBI2 antag conf inactive | EBI2 agonist inactive | bGal counter inactive
O=C(Nc1ccc2c(c1)OCCO2)c1oc2ccccc2c1NC(=O)C1CC1	none
COC(=O)[C@]12CCCCC=C1N(Cc1cccc3ccccc13)C(=O)[C@H](CC(=O)NCCCCc1ccccc1)C2	EBI2 antag 47 (no result: GRIN3A LBD mod) | EBI2 antag conf inactive | EBI2 agonist inactive | bGal counter inactive
CN(C)CCNC(=O)C(=O)Nc1ccc2c(c1)N(S(=O)(=O)c1cccs1)CCC2	none
Cc1ccc(C)c(S(=O)(=O)N2CCCC2CNC(=O)C(=O)NCC2CCCO2)c1 (centres undefined)	none
O=C(NN=Cc1c[nH]c2ccccc12)NN=Cc1c[nH]c2ccccc12	EBI2 antag 74 (no result: GRIN3A LBD mod) | EBI2 antag conf 62 | EBI2 agonist inactive | bGal counter inactive
CC(=O)Nc1cccc(NC(=O)CSc2nnc(NC(=O)C3CC3)s2)c1	none
Cc1ccc(Nc2nc(-c3cccnc3)cs2)cc1C	EBI2 antag 49 | EBI2 antag conf 56 | EBI2 agonist inactive | bGal counter inactive
CC(C)N1CCOC1c1ccccc1 (centres undefined)	none
CCOc1ccccc1C(=O)NCCc1cnc[nH]1	none
CC(=O)c1ccccc1NC(=O)CN1C(=O)NC2(CCCCCCC2)C1=O	none
Cc1ccc(C)c(CN2CCC(CNC(=O)Nc3ccc(Br)cc3F)CC2)c1	EBI2 antag 52 | EBI2 antag conf inactive | EBI2 agonist inactive | bGal counter inactive
Cc1cc(C)n2nc(SCc3nnc(SCCCCl)o3)nc2n1	none

Assay outcomes deposited in PubChem by Sanford-Burnham Center for Chemical Genomics.
